Here are results for three compounds from ChEMBL document CHEMBL5653631, “A Potent and Selective ULK1 Inhibitor Suppresses Autophagy and Sensitizes Cancer Cells to Nutrient Stress” (iScience, 2018).

The target of assay [1] is Serine/threonine-protein kinase PAK 3 (Homo sapiens) (UniProt O75914). Put plainly: Inhibition of human recombinant PAK3 at 40 nM in presence of ATP by radiometric assay relative to control.
The target of assay [2] is T1, TGF-beta receptor type-1 (Homo sapiens) (UniProt P36897).
T1 sequence (whole entry): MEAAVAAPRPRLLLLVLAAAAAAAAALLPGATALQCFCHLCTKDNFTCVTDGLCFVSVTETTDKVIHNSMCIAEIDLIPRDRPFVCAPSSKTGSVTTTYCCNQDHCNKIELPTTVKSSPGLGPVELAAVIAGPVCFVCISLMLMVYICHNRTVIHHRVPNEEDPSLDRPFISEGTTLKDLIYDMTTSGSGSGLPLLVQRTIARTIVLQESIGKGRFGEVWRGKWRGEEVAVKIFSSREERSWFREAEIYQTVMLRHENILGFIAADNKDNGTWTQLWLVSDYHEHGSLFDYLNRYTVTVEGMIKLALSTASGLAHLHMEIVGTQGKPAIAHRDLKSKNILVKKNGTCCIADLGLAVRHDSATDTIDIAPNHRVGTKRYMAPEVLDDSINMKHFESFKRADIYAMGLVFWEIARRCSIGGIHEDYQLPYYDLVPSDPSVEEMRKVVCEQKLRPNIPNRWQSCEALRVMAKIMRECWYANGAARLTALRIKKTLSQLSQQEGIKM
As to the kind of experiment: Inhibition of human recombinant TGFbR1 at 40 nM in presence of ATP by radiometric assay relative to control.

For the next assay, the species on record is Homo sapiens. Put plainly: Inhibition of human recombinant ABL at 40 nM related to control ULK1. The method, boiled down:
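Radiometric activity assays in a panel of 327 human recombinant kinases, each run in duplicate at one inhibitor concentration. Activity remaining is expressed as percent of vehicle control, and percent inhibition is calculated as 100% minus percent activity remaining.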

Assay [3] deals with T2, Eukaryotic translation initiation factor 2-alpha kinase 3 (Homo sapiens) (UniProt Q9NZJ5).
T2 sequence (whole entry): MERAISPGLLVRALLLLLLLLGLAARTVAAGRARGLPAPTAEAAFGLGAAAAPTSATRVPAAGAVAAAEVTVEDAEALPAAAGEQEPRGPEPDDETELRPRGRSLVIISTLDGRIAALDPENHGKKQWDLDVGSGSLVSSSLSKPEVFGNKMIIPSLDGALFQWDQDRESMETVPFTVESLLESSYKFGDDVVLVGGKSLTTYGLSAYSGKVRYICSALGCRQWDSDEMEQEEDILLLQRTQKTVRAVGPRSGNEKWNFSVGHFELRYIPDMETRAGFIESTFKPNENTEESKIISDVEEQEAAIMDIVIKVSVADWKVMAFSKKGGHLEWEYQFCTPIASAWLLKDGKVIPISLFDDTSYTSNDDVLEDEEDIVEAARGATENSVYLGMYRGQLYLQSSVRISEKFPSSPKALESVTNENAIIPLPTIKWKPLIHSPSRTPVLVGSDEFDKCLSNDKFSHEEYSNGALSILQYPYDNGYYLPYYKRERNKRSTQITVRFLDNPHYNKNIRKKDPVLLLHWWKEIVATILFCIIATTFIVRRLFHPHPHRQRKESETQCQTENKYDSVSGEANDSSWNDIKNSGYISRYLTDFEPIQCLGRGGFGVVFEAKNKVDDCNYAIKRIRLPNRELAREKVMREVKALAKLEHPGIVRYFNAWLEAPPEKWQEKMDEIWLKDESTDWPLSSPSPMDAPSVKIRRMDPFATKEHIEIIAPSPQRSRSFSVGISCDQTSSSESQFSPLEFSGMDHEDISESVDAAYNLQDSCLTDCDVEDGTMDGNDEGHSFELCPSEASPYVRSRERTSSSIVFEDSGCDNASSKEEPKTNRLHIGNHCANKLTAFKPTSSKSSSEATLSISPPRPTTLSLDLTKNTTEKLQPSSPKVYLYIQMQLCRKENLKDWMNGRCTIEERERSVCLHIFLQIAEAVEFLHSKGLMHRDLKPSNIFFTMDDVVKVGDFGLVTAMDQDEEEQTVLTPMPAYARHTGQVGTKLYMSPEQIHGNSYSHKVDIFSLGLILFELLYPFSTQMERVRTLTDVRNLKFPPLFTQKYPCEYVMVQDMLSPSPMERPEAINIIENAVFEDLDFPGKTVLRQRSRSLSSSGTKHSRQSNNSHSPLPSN
Put plainly: Inhibition of human recombinant PEK at 40 nM related to control ULK1.

Assay [4] concerns the target T3, Serine/threonine-protein kinase TAO3 (Homo sapiens) (UniProt Q9H2K8).
T3 sequence (whole entry): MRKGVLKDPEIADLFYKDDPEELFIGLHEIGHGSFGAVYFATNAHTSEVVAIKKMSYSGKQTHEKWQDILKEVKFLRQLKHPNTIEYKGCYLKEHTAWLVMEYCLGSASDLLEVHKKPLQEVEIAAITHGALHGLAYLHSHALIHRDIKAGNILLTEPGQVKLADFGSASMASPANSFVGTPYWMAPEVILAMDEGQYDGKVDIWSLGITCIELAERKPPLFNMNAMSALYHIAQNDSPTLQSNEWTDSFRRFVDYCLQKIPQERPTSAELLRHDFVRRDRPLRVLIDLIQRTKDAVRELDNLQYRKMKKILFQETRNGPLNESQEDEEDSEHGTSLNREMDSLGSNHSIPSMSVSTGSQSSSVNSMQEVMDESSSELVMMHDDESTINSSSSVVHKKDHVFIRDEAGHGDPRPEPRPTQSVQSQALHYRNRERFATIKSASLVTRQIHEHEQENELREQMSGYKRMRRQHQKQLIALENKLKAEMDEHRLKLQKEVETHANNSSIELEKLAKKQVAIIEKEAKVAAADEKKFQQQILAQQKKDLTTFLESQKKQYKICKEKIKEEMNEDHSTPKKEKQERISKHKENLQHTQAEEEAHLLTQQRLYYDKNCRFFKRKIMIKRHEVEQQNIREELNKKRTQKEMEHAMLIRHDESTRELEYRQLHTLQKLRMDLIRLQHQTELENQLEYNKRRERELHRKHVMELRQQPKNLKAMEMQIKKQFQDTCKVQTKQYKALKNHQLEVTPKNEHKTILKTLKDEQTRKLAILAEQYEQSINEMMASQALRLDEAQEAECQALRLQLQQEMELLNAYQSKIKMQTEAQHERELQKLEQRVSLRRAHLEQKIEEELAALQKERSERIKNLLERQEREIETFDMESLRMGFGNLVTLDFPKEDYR
Put plainly: Inhibition of human recombinant TAO3 at 40 nM related to control ULK1.

In assay [5] the target is Serine/threonine-protein kinase WNK2 (Homo sapiens) (UniProt Q9Y3S1). Put plainly: Inhibition of human recombinant Wnk2 at 40 nM related to control ULK1.
Assay [6] concerns the target Rho-associated protein kinase 1 (Homo sapiens) (UniProt Q13464). Put plainly: Inhibition of human recombinant ROCK1 at 500 nM in presence of ATP by radiometric assay relative to control.
The target of assay [7] is SRSF protein kinase 3 (Homo sapiens) (UniProt Q9UPE1). As to the kind of experiment: Inhibition of human recombinant MSSK1 at 15 nM in presence of ATP by radiometric assay relative to control.
Chain of SRSF protein kinase 3 (Homo sapiens) (Q9UPE1 whole entry): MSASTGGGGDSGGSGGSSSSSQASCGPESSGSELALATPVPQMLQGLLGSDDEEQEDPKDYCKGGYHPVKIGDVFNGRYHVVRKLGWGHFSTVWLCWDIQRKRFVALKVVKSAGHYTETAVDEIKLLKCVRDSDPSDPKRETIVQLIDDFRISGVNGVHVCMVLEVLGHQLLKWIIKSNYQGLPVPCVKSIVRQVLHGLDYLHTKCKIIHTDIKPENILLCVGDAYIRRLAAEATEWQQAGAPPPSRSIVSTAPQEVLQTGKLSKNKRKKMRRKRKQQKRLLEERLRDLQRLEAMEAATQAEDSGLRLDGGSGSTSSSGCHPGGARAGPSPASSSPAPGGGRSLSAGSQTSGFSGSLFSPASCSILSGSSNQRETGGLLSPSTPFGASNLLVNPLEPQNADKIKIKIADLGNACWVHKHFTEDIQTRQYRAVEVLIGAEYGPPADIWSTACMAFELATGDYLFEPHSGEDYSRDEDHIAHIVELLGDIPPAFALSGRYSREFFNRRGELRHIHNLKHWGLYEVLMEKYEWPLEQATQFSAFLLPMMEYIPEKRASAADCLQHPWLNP

Chain of Rho-associated protein kinase 1 (Homo sapiens) (Q13464 2-1354 limits assumed): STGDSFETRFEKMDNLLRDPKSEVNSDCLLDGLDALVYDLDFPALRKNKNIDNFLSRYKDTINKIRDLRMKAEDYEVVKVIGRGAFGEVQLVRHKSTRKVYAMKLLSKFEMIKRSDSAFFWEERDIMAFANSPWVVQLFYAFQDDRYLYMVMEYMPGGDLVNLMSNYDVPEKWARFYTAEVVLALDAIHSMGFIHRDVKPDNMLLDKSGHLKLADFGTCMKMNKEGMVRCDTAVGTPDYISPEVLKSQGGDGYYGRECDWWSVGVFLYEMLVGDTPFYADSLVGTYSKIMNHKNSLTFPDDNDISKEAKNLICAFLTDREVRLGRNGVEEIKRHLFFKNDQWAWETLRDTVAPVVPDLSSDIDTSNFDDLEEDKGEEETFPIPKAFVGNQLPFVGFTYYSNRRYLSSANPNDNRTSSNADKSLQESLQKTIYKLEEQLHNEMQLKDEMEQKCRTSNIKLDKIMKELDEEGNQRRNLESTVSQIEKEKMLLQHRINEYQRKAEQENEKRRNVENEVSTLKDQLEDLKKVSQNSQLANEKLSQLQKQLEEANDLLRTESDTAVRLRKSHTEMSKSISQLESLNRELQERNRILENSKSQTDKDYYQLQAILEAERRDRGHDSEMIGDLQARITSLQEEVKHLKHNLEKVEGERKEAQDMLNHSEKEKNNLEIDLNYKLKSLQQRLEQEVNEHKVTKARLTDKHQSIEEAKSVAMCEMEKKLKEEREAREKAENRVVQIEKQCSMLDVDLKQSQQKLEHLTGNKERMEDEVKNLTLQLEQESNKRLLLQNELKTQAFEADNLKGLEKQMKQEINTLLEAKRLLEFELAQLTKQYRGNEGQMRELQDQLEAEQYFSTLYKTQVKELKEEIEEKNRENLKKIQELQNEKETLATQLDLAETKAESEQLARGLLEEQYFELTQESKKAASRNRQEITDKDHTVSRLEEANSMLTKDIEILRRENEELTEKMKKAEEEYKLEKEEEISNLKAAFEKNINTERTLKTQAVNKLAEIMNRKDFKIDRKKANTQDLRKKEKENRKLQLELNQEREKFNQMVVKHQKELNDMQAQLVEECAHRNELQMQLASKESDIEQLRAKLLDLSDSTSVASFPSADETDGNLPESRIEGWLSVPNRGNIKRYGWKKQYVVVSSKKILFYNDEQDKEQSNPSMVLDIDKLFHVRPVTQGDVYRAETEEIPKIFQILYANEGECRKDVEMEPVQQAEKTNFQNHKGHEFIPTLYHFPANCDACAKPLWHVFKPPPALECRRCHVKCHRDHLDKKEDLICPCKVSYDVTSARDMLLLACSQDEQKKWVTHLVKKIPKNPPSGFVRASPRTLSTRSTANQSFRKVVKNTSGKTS
Chain of Serine/threonine-protein kinase PAK 3 (Homo sapiens) (O75914 whole entry, looked up): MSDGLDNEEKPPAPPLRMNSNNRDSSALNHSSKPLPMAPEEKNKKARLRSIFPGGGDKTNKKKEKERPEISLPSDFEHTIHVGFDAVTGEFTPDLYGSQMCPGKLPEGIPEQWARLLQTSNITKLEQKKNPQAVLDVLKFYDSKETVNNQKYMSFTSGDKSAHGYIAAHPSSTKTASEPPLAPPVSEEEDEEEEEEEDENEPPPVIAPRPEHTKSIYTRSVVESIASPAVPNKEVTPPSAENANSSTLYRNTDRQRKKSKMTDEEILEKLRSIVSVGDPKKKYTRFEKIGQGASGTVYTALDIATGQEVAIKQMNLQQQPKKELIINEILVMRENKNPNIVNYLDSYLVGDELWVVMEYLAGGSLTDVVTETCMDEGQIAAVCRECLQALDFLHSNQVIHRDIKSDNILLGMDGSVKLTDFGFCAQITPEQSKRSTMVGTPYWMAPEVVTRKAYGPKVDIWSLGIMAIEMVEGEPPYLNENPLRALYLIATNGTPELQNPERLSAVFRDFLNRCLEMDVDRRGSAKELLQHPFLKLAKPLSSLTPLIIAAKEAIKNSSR
Chain of Serine/threonine-protein kinase WNK2 (Homo sapiens) (Q9Y3S1 whole entry): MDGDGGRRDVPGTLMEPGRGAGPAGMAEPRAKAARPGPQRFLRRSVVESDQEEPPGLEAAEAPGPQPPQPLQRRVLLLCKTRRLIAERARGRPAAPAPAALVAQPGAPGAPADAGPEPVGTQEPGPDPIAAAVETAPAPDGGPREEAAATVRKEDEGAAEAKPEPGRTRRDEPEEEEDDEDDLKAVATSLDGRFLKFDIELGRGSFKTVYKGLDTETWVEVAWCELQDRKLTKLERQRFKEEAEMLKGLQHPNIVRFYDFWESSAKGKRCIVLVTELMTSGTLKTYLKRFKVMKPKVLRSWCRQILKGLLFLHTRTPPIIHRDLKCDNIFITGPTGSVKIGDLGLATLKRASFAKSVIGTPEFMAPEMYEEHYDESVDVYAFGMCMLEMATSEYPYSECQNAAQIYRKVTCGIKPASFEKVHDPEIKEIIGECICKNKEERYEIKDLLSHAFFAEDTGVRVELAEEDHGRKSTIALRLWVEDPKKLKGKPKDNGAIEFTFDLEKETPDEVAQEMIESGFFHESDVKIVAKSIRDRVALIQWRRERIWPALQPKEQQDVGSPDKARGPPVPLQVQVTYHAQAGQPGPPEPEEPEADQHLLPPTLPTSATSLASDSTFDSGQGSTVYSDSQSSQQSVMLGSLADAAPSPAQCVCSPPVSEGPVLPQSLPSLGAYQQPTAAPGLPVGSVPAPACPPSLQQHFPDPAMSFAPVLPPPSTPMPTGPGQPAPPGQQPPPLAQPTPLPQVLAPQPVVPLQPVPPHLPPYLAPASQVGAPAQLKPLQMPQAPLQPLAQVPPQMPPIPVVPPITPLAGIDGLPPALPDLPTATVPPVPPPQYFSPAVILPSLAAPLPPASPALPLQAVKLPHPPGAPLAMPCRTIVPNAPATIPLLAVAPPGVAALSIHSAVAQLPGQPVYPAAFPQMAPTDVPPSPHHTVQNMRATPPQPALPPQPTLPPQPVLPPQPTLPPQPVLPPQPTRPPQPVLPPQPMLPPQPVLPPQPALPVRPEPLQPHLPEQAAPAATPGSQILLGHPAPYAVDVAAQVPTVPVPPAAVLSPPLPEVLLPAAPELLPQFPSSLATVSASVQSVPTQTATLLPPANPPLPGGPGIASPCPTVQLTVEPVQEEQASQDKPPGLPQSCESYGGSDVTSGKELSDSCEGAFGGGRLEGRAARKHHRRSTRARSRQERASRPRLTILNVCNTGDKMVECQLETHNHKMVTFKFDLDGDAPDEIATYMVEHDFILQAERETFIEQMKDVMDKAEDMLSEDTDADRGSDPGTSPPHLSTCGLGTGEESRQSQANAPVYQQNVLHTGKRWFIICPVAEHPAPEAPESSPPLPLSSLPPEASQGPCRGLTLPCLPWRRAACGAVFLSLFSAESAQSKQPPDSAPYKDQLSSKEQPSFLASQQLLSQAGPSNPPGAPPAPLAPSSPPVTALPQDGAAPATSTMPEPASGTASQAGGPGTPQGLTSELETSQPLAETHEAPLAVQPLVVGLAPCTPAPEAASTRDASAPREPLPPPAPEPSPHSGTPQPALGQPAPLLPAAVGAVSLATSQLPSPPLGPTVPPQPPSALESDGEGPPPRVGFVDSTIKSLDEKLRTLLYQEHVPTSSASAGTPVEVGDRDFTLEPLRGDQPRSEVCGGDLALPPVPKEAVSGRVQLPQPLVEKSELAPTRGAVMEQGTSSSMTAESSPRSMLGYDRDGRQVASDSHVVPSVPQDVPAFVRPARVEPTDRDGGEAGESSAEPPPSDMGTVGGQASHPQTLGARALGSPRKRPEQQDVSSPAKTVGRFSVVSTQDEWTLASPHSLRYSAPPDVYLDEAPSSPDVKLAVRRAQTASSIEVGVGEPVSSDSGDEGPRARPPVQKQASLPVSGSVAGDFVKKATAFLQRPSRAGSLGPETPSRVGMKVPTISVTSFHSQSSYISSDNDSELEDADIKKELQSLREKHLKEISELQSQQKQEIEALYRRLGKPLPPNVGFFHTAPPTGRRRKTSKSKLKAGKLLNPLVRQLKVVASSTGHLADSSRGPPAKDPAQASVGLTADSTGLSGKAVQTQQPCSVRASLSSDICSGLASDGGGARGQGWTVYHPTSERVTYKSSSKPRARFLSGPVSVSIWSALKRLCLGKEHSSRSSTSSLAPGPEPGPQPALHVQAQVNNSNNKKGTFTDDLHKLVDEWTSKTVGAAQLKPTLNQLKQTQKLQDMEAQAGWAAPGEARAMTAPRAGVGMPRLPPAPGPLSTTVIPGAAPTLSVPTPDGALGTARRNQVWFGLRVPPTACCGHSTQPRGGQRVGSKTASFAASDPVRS

As a reminder, the inhibition is the share of the control response that was lost under treatment. As for `O=C(N[C@@H](C1CC1)C(F)(F)F)c1cc(-c2cnn3cc(-c4ccc(F)cc4)cnc23)cs1`, the inhibition in assay [1] and in assay [2] was 0% each time. Further, the fold change (FC) in the assay listed under Homo sapiens amounted to 0.16; in assay [3], 0; in assay [4], 0; in assay [5], 0.04.
Consider `CNC(=O)c1ccccc1Oc1nc(Nc2cc(OC)c(OC)c(OC)c2)ncc1Br`, for which the inhibition in assay [6] came to 0%.
Turning to `CC(C)[C@H](NC(=O)c1cc(-c2cnn3cc(-c4ccc(OCCN5CCCCC5)cc4)cnc23)cs1)C(F)(F)F`, the inhibition in assay [7] came out at 0%.
